Measurements as given in the EternaBench riboswitch data.

System: MS2 coat protein
Test: apparent Kd, MS2 coat protein; higher = weaker binding; RNA-MaP array; FMN 200 µM where present
In short: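 The titrant was SNAP-549-labelled MS2 coat protein, run from 0.7 or 1.5 nM in doubling steps to 3 µM. It was applied to designs transcribed by stalled E. coli RNA polymerase on Illumina sequencing-chip clusters, without ligand first and then with constant ligand, in 100 mM Tris-HCl pH 7.5, 80 mM KCl, 4 mM MgCl2, BSA, DTT, yeast tRNA and Tween-20. The apparent Kd is the median of filtered per-cluster binding-curve fits, with green signal normalised to red-channel RNA signal and control-cluster median Fmax.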

[1] = designed as: OFF switch for flavin mononucleotide, no ligand
[2] = ligand present: flavin mononucleotide, designed as: OFF switch for flavin mononucleotide
[3] = designed as: ON switch for flavin mononucleotide, no ligand
[4] = ligand present: flavin mononucleotide, designed as: ON switch for flavin mononucleotide

Sequence	apparent Kd [1]	apparent Kd [2]	apparent Kd [3]	apparent Kd [4]
CCCGGGUUAGGAUAUUUGGGCCCGGGCGAACGCCCGGGCCCGGAGAAGGGACAUGAGGAUCACCCAUGUCCGGG	21.2 nM	19.2 nM		
AAGAAAGAGCGAGGAUAUGCGAUAAAAUAAUAAGCAGAAGGUGCAUAACAUGAGGAUCACCCAUGUUGUUGUCAUGUCAAGAUU	14.2 nM	18.2 nM		
GUGGUACAUGAGGAUCACCCAUGUUAGGAUAUCGCGUGAGGUAAAACUUACACACACACGAGAAGGGACGACAU	88.6 nM	56.2 nM		
GAGUUUACGUUUGUCACUUAGCGAGAGGAUAUGGAAAACAAGACAUGAGGAUCACCCAUGUACUAUCAGAAGGCUCGAGUACGA			7.26 nM	5.59 nM
UUGACGGCAGGAUAUACAUGAGGAUCACCCAUGUAAAUUUUUCGUUUAACUUGAAUGUGUAGAAGGGCCAAAAU	19.4 nM	18.8 nM		
GCCAUCAUAUGAGGAUAUGACACCGAAACGGUGUCAGAAGGCAUGUCGAUAGACAUGAGGAUCACCCAUGUUUACAUGAUGGCA			91.5 nM	20.7 nM
AUACUAAAUGAAGGAUAUCUAAGCAUACACCUGAGAGAAGGUCAUUUUGACAUGAGGAUCACCCAUGUUGUGGUUAAUGGGUUA	237 nM	225 nM		
UUAUUAUAUGUAGGAUAUGCAUAUUAUUAUUGUGCAGAAGGACAUGAGGAUCACCCAUGUAUAUUAUUAUUAUAUAUUAUAUAU	30.9 nM	49.7 nM		
CGAGUUUUUGAGAAGGCAUAUUAUAUUAUACCACAUGUUUACAUGAGGAUCACCCAUGUUUCCUAUGAGGAUAUCAGAAUGUCG	9.34 nM	7.33 nM		
GGAGCCCAGUCAGGAUAUGUAACGCUAAGGCUGUUACAUGAGGAUCACCCAUGUUUCACCGUGAAACAGAAGGGACAAUUGGCG			500 nM	147 nM
GCAGGAUAAGUGAGGAUAUACCUAUGGAUACAUAGGUAGAAGGUACAUGAGGAUCACCCAUGUUCCUUACCUGC	11.9 nM	13.4 nM		
AAAAAGGGAGGAUAUACAUGAGGAUCACCCAUGUAAAAAAAAACAAAAAAAAAAAAAAGUAGAAGGCCCAAAAA	54.8 nM	47.8 nM		
GGGUACAGUGAGAAGGUCUGCGGAUUCCUUAACAUGAGGAUCACCCAUGUAGAAGGAUAUCACAGGUAAAGGUCGGCUAACGAU	5.36 nM	6.58 nM		
ACAUGGAAGCAGGAUAUGCUUGUAUAAUUGUUUGCAGAAGGGCUAACAUGAGGAUCACCCAUGUAAGAGGUCUA	16.2 nM	25.8 nM		
CUAUCGUUGCAGAAGGUUAAAUAAUUUCUCAUCUUGUUUACAUGAGGAUCACCCAUGUAUUUGUUGAAGGAUAUGCAAGUGUUG	12.5 nM	11 nM		
GGGUGACAUGAGGAUCACCCAUGUGAGGAUAUCUGGAUACUCUUUAUUUUAGAUAUCCAGAGAAGGCACACCCU	501 nM	306 nM		
GCUCCCGGUGUCAGGAUAUAGAGUUGGAAACGCCACUAGAAGGGACAUGAGGAUCACCCAUGUCAAGUUCGCUC	14.8 nM	14.9 nM		
UCGACCGGAGGAUAUCACGUAAAGUACAUGAGGAUCACCCAUGUGUGAUGACUCGAGUCGUGAGAAGGCCGAUAUG	76.4 nM	172 nM		

Sequence	apparent Kd [1]	apparent Kd [2]	apparent Kd [3]	apparent Kd [4]
CAAUAAGACACAGGAUAUCCAGACAGGGAAGAUGGAGAAGGGUGAUCAGAAAAGACAUGAGGAUCACCCAUGUCUCGUGCGAUG			631 nM	282 nM
UGAUAGGACAGAGGAUAUACAGAUAGGAUCUACUAUCAAACAAUCCUCACAUGAGGAUCACCCAUGUAGAAGGCUGUCCUAUCU	106 nM	888 nM		
UGAUAACAUGUAGGAUAUCCAGCAUUGACCAUCGGAGAAGGACAUGAGGAUCACCCAUGUACCGAUACAAUGGAAUAAGGGAAU	15.5 nM	17.9 nM		
UUCCUGUCAGGAUAUGACUAGAUGCACGAAAGUGUUUUUAGUUAGAAGGGACAUGAGGAUCACCCAUGUAGUCC	24.1 nM	40 nM		
UAUAGUGGCGUAGGAUAUCUGCGUACAUGAGGAUCACCCAUGUCUCCCAGCAGCUGAUCUGGGACAGAGAAGGGCGACCGCAUA			157 nM	63.6 nM
CGCUCAAGAGAGAAGGAUAGAAUCAGAAGGCGUAACAUGAGGAUCACCCAUGUUUAGUAGUGUAACGAGGAUAUGAAAUGAGCG	9.61 nM	10.8 nM		
UUACCUCAUGAGAAGGACAUGAGGAUCACCCAUGUAGGAUAUCGUGGGAGACAGGUAUUGAAUCUUCGGAUUCAAUACCAGUCU			396 nM	27.6 nM
UACUGGAUUGUAGACGCGUUGCGACGAGAAGGUACACAUGAGGAUCACCCAUGUCGAGUGGGAGGUAAGGAUAUUGGAUGGCGU			293 nM	211 nM
UUUUGAUGAGGAUAUCGAGGUUAGUACAUGAGGAUCACCCAUGUUAUCCAGGUGUCGGUUCGAGAAGGUAUUGGAC	18.5 nM	22.9 nM		
UUGAUGUGAGGAUAUGUGAUCUGCCUUCUAUAUAGAUGAUUACAGAAGGCACAUGAGGAUCACCCAUGUAGAUC	78.5 nM	58.9 nM		
CCAUCAGCGAACGAUACGAAUGGACAUGAGGAUCACCCAUGUAGAAGGACAGGAGAAUAACGGCUGUAGGAUAUACAUUUAGUG	40.3 nM	31.2 nM		
UUAAAUCGAAACAUGAGGAUCACCCAUGUGUUGUAAUUAACAUAGGAUAUGUAUAUACUUUUUAAAUAGAAGGAUGAUAAUACU			16.1 nM	11.6 nM
AUUGUUCGAGAGAAGGGAACAUGAGGAUCACCCAUGUUACCUCACCCGGUGACGGAACUCCAAGUUCAGGAUAUCUCGAGCGAU	7.64 nM	16 nM		
CUAAGACGAUGUCACGUUGUCGGGACAGAAGGCACGUACAUGAGGAUCACCCAUGUAAAACACAGUGAGGAUAUGUACCUGCGA			30.8 nM	8.1 nM
ACCUAUUUGGAGAAGGCCAGAAUGAUUAGGCUAAGGCGUGAUCCUGCAUGGAGGAUAUCCAAAACAUGAGGAUCACCCAUGUUC			130 nM	71.2 nM
GAUCAGCUUGUGAGGAUAUCCGGGCUUAAAGGCUAGGAGAAGGUACAUGAGGAUCACCCAUGUAGAGUCCUGGG	73.8 nM	111 nM		
AGUUACAUACUCAACAUGAGGAUCACCCAUGUACUCUCUUGUAAGGAUAUACAUUCGUAUUGAAAGUAGAAGGUACUAAUUAUG			89.1 nM	77.3 nM
UGUCGGAGCAGAGGAUAUUACAUGAGGAUCACCCAUGUAUGAACCAAUAGCUGGAAACAGCAAUGCAAGAAGGCUGCUCCGACA	5.05 nM	6.53 nM		
